Active and inactive are the calls of the source.
Experiments:
Klebsiella pneumoniae = test: Antibacterial activity against Klebsiella pneumoniae ATCC 700603 assessed as bacterial growth inhibition at 32 ug/ml measured after 16 hrs by broth microdilution method; assay type: functional, organism-based
HaCaT = test: Cytotoxicity against immortal human HaCaT cells assessed as reduction in cell viability at 50 ug/ml after 24 hrs by CCK-8 assay; assay type: cell-based
Summary of the method: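 HeLa 229 and HaCaT cells in DMEM with 10% FBS and 1% penicillin/streptomycin, 37 °C, 5% CO2, seeded at 5000 cells/well. Next day treated with 50 μg/mL in triplicate, with matching DMSO controls. After 24 h, CCK-8 added for 2 h; corrected absorbance read at 450 nm.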

[1] = Drug metabolism in human liver microsomes assessed as amount of drug modified at 1 ug/ml […] in presence of NADPH by LC-MS/MS analysis; assay type: ADME, Microsome; settings: read-out: Drug metabolism
Staphylococcus aureus [2] = test: Antibacterial activity against methicillin-resistant Staphylococcus aureus ATCC 43300 assessed as bacterial growth inhibition at 32 ug/ml measured after 16 hrs by broth microdilution method; assay type: functional, organism-based
[3] = Stability of compound in human liver microsomes at 1 ug/ml measured up to 60 mins in absence of NADPH by LC-MS/MS analysis; assay type: ADME, Microsome; settings: 1 h
Summary of the method: (§1)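 Human liver microsomes (1.0 mg/mL protein) in 100 mM phosphate pH 7.4 with 10 mM MgCl2 and 2 mM NADPH, preincubated 10 min at 37 °C. Reaction started with compound at 1 μg/mL. Sampled at 0, 5, 15, 20, 30, 45 and 60 min and quenched in methanol with internal standard. Controls: no NADPH (negative), testosterone (positive). Analysed by LC-MS/MS, triplicate.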

Acinetobacter baumannii = test: Antibacterial activity against Acinetobacter baumannii ATCC 19606 assessed as bacterial growth inhibition at 32 ug/ml measured after 16 hrs by broth microdilution method; assay type: functional, organism-based; settings: ATCC 19606 = CIP 70.34 = JCM 6841
Staphylococcus aureus [4] = test: Antibacterial activity against Staphylococcus aureus JE2 assessed as bacterial death up to 256 ug/ml measured after 16 hrs by broth microdilution method; assay type: functional, organism-based
Summary of the method: (§2)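 Broth microdilution in Mueller Hinton broth, triplicate. Direct colony suspension at 1.5 x 10^8 CFU/mL diluted to ~10^5 CFU/mL. Serial dilutions made from DMSO stocks at 1 mg/mL; vancomycin positive control, blank medium negative control. Incubated 16 h at optimum temperature. MIC is the lowest concentration without visible growth at 600 nm; mean of triplicate determinations.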

[5] = Intrinsic clearance in human liver microsomes at 1 ug/ml measured per mg protein up to 60 mins by LC-MS/MS analysis; assay type: ADME, Microsome; summary of the method: as §1
[6] = Stability of compound in mouse pre-heated plasma at 50 uM incubated up to 120 mins by HPLC-ESI/MS analysis; assay type: ADME, cell-free; settings: 2 h
Summary of the method: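 Compounds from 2.5 mM DMSO stocks incubated at 50 μM final in mouse plasma diluted to 80% with PBS, preheated, 37 °C, shaking. Sampled at 0, 15, 30, 60, 90 and 120 min and quenched with cold acetonitrile. Centrifuged; supernatant analysed by HPLC-ESI-MS. Peak area reported relative to time zero. Enalapril positive control; triplicate.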

Chlamydia trachomatis [7] = test: Anti-chlamydial activity against Chlamydia trachomatis Serovar LGV-L2 infected in Hep2 cells assessed as reduction in chlamydial infectivity by measuring decrease in inclusion forming units at 50 ug/ml treated at 8 hrs post-infection and 24 hrs later re-infecting fresh Hep2 cells monolayer with infected cells and measured at 24 hrs post re-infection by immunofluorescence staining based microscopy analysis; assay type: functional, organism-based
Summary of the method: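 HEp-2 cells in DMEM with 10% FBS, infected with C. trachomatis L2 at MOI 1. Compounds added 8 hpi in triplicate; DMSO stocks at 50 mg/mL. At 24 hpi lysates collected in sucrose storage medium, frozen at −80 °C, and used to infect fresh HEp-2 monolayers in 10-fold dilutions. After 24 h, stained with goat anti-MOMP and Alexa488 secondary. Inclusions counted in 15 fields at 20x; IFU = mean count per field corrected for dilution.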

Chlamydia trachomatis [8] = test: Anti-chlamydial activity against Chlamydia trachomatis Serovar LGV-L2 infected in Hep2 cells assessed as inhibition of chlamydial inclusion at 50 ug/ml treated at 8 hrs post infection and measured at 24 hrs post-infection by immunofluorescence assay; assay type: functional, organism-based
Summary of the method: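 HEp-2 cells infected with C. trachomatis serovar L2. Compounds at 50 μg/mL added 8 hpi; inclusion number and size assessed by immunofluorescence at 24 hpi against untreated cells. Cell morphology and viability checked by phase-contrast microscopy.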

[9] = Stability of the compound in simulated gastric fluid at 50 uM and pH 1.2 at 37 degree C measured up to 120 mins by HPLC-ESI/MS analysis; settings: simulated gi fluid, pH 1.2, 2 h
Cryptococcus neoformans = test: Antifungal activity against Cryptococcus neoformans var. grubii H99 ATCC […] as fungal growth inhibition at 32 ug/ml measured after 16 hrs by broth microdilution method; assay type: functional, organism-based; settings: var. grubii H99 ATCC 208821
Escherichia coli [10] = test: Antibacterial activity against Escherichia coli ATCC 25922 assessed as bacterial growth inhibition at 32 ug/ml measured after 16 hrs by broth microdilution method; assay type: functional, organism-based
Escherichia coli [11] = test: Antibacterial activity against Escherichia coli K12 assessed as bacterial growth inhibition at 32 ug/ml measured after 16 hrs by broth microdilution method; assay type: functional, organism-based; settings: K-12; summary of the method: as §2
Staphylococcus aureus [12] = test: Antibacterial activity against Staphylococcus aureus JE2 assessed as bacterial growth inhibition at 32 ug/ml measured after 16 hrs by broth microdilution method; assay type: functional, organism-based; summary of the method: as §2
[13] = Hepatic intrinsic clearance in human liver microsomes at 1 ug/ml measured per kg body weight up to 60 mins by LC-MS/MS analysis; assay type: ADME, Microsome; settings: 1 h
Pseudomonas aeruginosa = test: Antibacterial activity against Pseudomonas aeruginosa ATCC 27853 assessed as bacterial growth inhibition at 32 ug/ml measured after 16 hrs by broth microdilution method; assay type: functional, organism-based
Candida albicans = test: Antifungal activity against Candida albicans ATCC 90028 assessed as fungal growth inhibition at 32 ug/ml measured after 16 hrs by broth microdilution method; assay type: functional, organism-based
[14] = Half life in human liver microsomes at 1 ug/ml measured up to 60 mins by LC-MS/MS analysis; assay type: ADME, Microsome; summary of the method: as §1
Escherichia coli [15] = test: Antibacterial activity against Escherichia coli K12 assessed as bacterial death up to 256 ug/ml measured after 16 hrs by broth microdilution method; assay type: functional, organism-based; settings: K-12; summary of the method: as §2
[16] = target: ATP-dependent Clp protease proteolytic subunit (Escherichia coli (strain K12)) (UniProt P0A6G7); test: (§3) Activation of recombinant Escherichia coli ClpP assessed as induction of casein degradation at 0.1 to 1 uM using FITC-labelled casein as substrate pretreated with enzyme for 30 mins followed by substrate addition and measured every 3 mins for 3 hrs in absence of AAA+ chaperone by fluorescence based tecan-plate reader assay
Summary of the method: (§4)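 Recombinant C-terminal His6-tagged ClpP, expressed in a clpAPX-null E. coli strain and purified (mammalian ClpP without mitochondrial signal, codon-optimized). ClpP at 1 or 0.1 μM (E. coli), 1 μM (human, mouse) or 6 μM (chlamydial ClpP1 and ClpP2) preincubated with compound or DMSO, 30 min, 32 °C, in HEPES pH 7.6/KCl/MgCl2/DTT/glycerol buffer. 20 μM FITC-casein then added. Fluorescence (ex 490/em 525 nm) read every 3 min for 3 h. At least three runs on at least two protein preparations.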

[17] = as §3, with “recombinant mouse C-terminal 6xHis-tagged ClpP expressed in” for “recombinant”, “coli” for “coli ClpP”; summary of the method: as §4
[18] = as §3, with “recombinant human C-terminal 6xHis-tagged ClpP expressed in” for “recombinant”, “coli” for “coli ClpP”; summary of the method: as §4
[19] = Mutagenicity in Drosophila melanogaster somatic cells assessed as frequency of clone formation in ST crosses at 0.25 to 1 mM by SMART assay; assay type: ADME; settings: 1000 µM
Summary of the method: (§5)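 Drosophila SMART wing-spot assay, ST and HB crosses. Third-instar larvae (72 ± 4 h) placed on hydrated instant mashed potato medium containing compound at 0.25, 0.5 or 1.0 mM final. Negative control: water with 1% Tween-80 and 3% ethanol. Statistics by Frei and Würgler two-sided U test, P≤0.05.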

[20] = Mutagenicity in Drosophila melanogaster somatic cells assessed as frequency of clone formation in HB crosses at 0.25 to 1 mM by SMART assay; assay type: ADME; settings: 1000 µM; summary of the method: as §5
[21] = Toxicity in Drosophila melanogaster assessed as survival rate at 0.25 to 1 mM; settings: 1000 µM
Summary of the method: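 Drosophila SMART assay using third-instar larvae (72 ± 4 h) from ST and HB crosses. Larvae exposed in hydrated instant mashed-potato medium at 0.25, 0.5 and 1.0 mM final. Vehicle control: water with 1% Tween-80 and 3% ethanol. Survival of treated groups compared statistically with the vehicle control.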

Sequence of ATP-dependent Clp protease proteolytic subunit (Escherichia coli (strain K12)) (P0A6G7 whole entry): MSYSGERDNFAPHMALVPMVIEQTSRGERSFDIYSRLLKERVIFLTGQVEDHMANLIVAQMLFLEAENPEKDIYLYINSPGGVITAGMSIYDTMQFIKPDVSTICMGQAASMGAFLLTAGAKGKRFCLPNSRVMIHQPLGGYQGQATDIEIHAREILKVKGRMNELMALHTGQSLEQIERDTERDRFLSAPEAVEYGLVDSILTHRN

CC(C)(C(=O)N1CCN(c2ccc(Cl)c(Cl)c2)CC1)S(=O)(=O)c1ccc(C(F)(F)F)cn1
Non-Toxic: Activity (HaCaT)
inactive: inhibition (Klebsiella pneumoniae) | inhibition (Staphylococcus aureus [2]) | inhibition (Acinetobacter baumannii) | Activity (Staphylococcus aureus [4]) | inhibition (Cryptococcus neoformans) | inhibition (Escherichia coli [10]) | inhibition (Escherichia coli [11]) | inhibition (Staphylococcus aureus [12]) | inhibition (Pseudomonas aeruginosa) | inhibition (Candida albicans) | Activity (Escherichia coli [15])
active: inhibition (Chlamydia trachomatis [7]) | inhibition (Chlamydia trachomatis [8])
90%: metabolised at 10 min, 1 ug/ml [1]
Stable: Stability [3] | Stability [6] | Stability [9]
6.25 min: half-life at 1 ug/ml ([14]; liver microsomes)
112 µL/min/mg: microsomal CLint at 1 ug/ml ([5]; liver microsomes, read-out: CLH)
874 mL/min/kg: CLH [13]

CC(C)(C(=O)NCCSc1ccc(Cl)cc1)S(=O)(=O)c1ccccc1
Not Active: Activity [17] | Activity [18]
inactive: inhibition (Klebsiella pneumoniae) | inhibition (Staphylococcus aureus [2]) | inhibition (Acinetobacter baumannii) | Activity [16] | inhibition (Chlamydia trachomatis [8]) | inhibition (Cryptococcus neoformans) | inhibition (Escherichia coli [10]) | inhibition (Escherichia coli [11]) | inhibition (Staphylococcus aureus [12]) | inhibition (Pseudomonas aeruginosa) | inhibition (Candida albicans)

CC(C)(C(=O)N1CCN(Cc2cccc(Cl)c2)CC1)S(=O)(=O)c1ccc(C(F)(F)F)cn1
Non-Toxic: Activity [19] | Activity [20] | Activity [21]
inactive: inhibition (Klebsiella pneumoniae) | inhibition (Staphylococcus aureus [2]) | inhibition (Acinetobacter baumannii) | inhibition (Cryptococcus neoformans) | inhibition (Escherichia coli [10]) | inhibition (Escherichia coli [11]) | inhibition (Staphylococcus aureus [12]) | inhibition (Pseudomonas aeruginosa) | inhibition (Candida albicans)
active: inhibition (Chlamydia trachomatis [7]) | inhibition (Chlamydia trachomatis [8])

CC(C)(C(=O)NCCSc1ccccc1Cl)S(=O)(=O)c1ccccc1
inactive: Activity [16] | inhibition (Chlamydia trachomatis [8])
Not Active: Activity [17] | Activity [18]

Cc1ccccc1N1CCN(C(=O)C(C)(C)S(=O)(=O)c2ccc(C(F)(F)F)cn2)CC1
active: inhibition (Chlamydia trachomatis [7]) | inhibition (Chlamydia trachomatis [8])
inactive: inhibition (Klebsiella pneumoniae) | inhibition (Staphylococcus aureus [2]) | inhibition (Acinetobacter baumannii) | Activity (Staphylococcus aureus [4]) | inhibition (Cryptococcus neoformans) | inhibition (Escherichia coli [10]) | inhibition (Escherichia coli [11]) | inhibition (Staphylococcus aureus [12]) | inhibition (Pseudomonas aeruginosa) | inhibition (Candida albicans) | Activity (Escherichia coli [15])

CC(C)(C(=O)NCCOc1ccccc1)S(=O)(=O)c1ccc(C(F)(F)F)cn1
90%: metabolised at 10 min, 1 ug/ml [1]
185.6 µL/min: microsomal intrinsic clearance ([5]; microsomes, 1 h)
Stable: Stability [3]
1460 mL/min/kg: CLH [13]
inactive: inhibition (Klebsiella pneumoniae) | inhibition (Staphylococcus aureus [2]) | inhibition (Acinetobacter baumannii) | Activity (Staphylococcus aureus [4]) | inhibition (Cryptococcus neoformans) | inhibition (Escherichia coli [10]) | inhibition (Escherichia coli [11]) | inhibition (Staphylococcus aureus [12]) | inhibition (Pseudomonas aeruginosa) | inhibition (Candida albicans) | Activity (Escherichia coli [15])
active: inhibition (Chlamydia trachomatis [7]) | inhibition (Chlamydia trachomatis [8])
3.73 min: t1/2 ([14]; microsomes, 1 h)

CC(C)(C(=O)NCCOc1ccccc1Cl)S(=O)(=O)c1ccccc1
Non-Toxic: Activity [21]
inactive: inhibition (Klebsiella pneumoniae) | inhibition (Staphylococcus aureus [2]) | inhibition (Acinetobacter baumannii) | inhibition (Chlamydia trachomatis [8]) | inhibition (Cryptococcus neoformans) | inhibition (Escherichia coli [10]) | inhibition (Escherichia coli [11]) | inhibition (Staphylococcus aureus [12]) | inhibition (Pseudomonas aeruginosa) | inhibition (Candida albicans)

Cc1ccc(CN2CCN(C(=O)C(C)(C)S(=O)(=O)c3ccc(C(F)(F)F)cn3)CC2)cc1
inactive: inhibition (Klebsiella pneumoniae) | inhibition (Staphylococcus aureus [2]) | inhibition (Acinetobacter baumannii) | Activity (Staphylococcus aureus [4]) | inhibition (Cryptococcus neoformans) | inhibition (Escherichia coli [10]) | inhibition (Escherichia coli [11]) | inhibition (Staphylococcus aureus [12]) | inhibition (Pseudomonas aeruginosa) | inhibition (Candida albicans) | Activity (Escherichia coli [15])
Non-Toxic: Activity (HaCaT)
active: inhibition (Chlamydia trachomatis [8])

Reference: ChEMBL document CHEMBL4342502, “Synthesis and Antichlamydial Activity of Molecules Based on Dysregulators of Cylindrical Proteases” (J Med Chem, 2020)
